T1: Luciferin 4-monooxygenase (Luciola lateralis) (UniProt Q01158)
T1 sequence (whole entry): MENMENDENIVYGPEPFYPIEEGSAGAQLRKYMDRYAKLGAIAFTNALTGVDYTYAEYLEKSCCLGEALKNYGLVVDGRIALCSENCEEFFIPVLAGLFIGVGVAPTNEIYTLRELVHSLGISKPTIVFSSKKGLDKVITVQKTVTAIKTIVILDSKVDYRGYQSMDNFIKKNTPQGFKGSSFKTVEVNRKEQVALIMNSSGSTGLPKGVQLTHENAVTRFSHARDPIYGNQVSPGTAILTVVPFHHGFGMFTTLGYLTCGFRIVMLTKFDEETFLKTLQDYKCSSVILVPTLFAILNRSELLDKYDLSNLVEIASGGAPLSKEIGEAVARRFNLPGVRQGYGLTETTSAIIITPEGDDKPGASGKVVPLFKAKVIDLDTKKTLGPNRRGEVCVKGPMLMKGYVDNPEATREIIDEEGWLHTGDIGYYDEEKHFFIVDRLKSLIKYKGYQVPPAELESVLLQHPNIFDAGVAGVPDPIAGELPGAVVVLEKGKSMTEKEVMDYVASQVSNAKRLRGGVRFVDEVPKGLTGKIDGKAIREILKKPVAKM

T2: Luciferin 4-monooxygenase (Luciola lateralis, UniProt Q01158)
T2 sequence (Q01158 whole entry): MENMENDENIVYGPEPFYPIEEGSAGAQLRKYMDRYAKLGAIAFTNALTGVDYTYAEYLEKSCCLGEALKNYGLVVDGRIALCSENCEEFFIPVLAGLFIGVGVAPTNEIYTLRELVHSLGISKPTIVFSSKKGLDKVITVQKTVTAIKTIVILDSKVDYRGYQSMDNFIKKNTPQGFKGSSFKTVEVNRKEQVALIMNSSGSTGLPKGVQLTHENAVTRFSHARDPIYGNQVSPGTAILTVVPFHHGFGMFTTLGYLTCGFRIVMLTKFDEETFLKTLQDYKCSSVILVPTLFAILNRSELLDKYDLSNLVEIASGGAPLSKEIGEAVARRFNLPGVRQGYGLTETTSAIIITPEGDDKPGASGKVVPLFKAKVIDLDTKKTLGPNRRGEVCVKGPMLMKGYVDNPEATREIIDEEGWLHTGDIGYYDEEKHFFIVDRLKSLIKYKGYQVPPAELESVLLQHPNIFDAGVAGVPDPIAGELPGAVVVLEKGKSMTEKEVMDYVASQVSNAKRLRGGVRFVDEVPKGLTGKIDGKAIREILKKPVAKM

B1: Luciferin 4-monooxygenase (Luciola lateralis), Q01158 (protein)
chain: MENMENDENIVYGPEPFYPIEEGSAGAQLRKYMDRYAKLGAIAFTNALTGVDYTYAEYLEKSCCLGEALKNYGLVVDGRIALCSENCEEFFIPVLAGLFIGVGVAPTNEIYTLRELVHSLGISKPTIVFSSKKGLDKVITVQKTVTAIKTIVILDSKVDYRGYQSMDNFIKKNTPQGFKGSSFKTVEVNRKEQVALIMNSSGSTGLPKGVQLTHENAVTRFSHARDPIYGNQVSPGTAILTVVPFHHGFGMFTTLGYLTCGFRIVMLTKFDEETFLKTLQDYKCSSVILVPTLFAILNRSELLDKYDLSNLVEIASGGAPLSKEIGEAVARRFNLPGVRQGYGLTETTSAIIITPEGDDKPGASGKVVPLFKAKVIDLDTKKTLGPNRRGEVCVKGPMLMKGYVDNPEATREIIDEEGWLHTGDIGYYDEEKHFFIVDRLKSLIKYKGYQVPPAELESVLLQHPNIFDAGVAGVPDPIAGELPGAVVVLEKGKSMTEKEVMDYVASQVSNAKRLRGGVRFVDEVPKGLTGKIDGKAIREILKKPVAKM

Substrate in one series: O=C(Nc1ccc2ccccc2n1)c1ccccc1
The settings on record: Aquatica lateralis; 0.1 uM.
Broadly, the Km is the concentration of substrate that gives half-maximal velocity. Consider B1, for which the Km came out at 16 µM and the Vmax was found to be 96%.

The next series has as its target T1, Luciferin 4-monooxygenase (Luciola lateralis). The series is described as follows: Inhibition of firefly luciferase activity at 10 uM. The settings on record: Aquatica lateralis. In short, it runs like this:
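Single 10 µM inhibitor concentration against 32 pM firefly luciferase with 50 µM D-luciferin and 90 µM ATP, pH 7.8 glycine-Tris buffers containing MgSO4 and EDTA. 30 min incubation in the dark at room temperature, then luminescence read. Percent inhibition from n = 2 experiments in duplicate.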
What is called inhibition is the drop in the measured response relative to a control, in per cent. A higher inhibition goes with strong suppression. For the molecule `O=C(Nc1ccc(-c2ccccc2)cn1)Oc1ccccc1`, the inhibition turned out to be 0%.

In the case of `O=C(Nc1ccccc1)Nc1ccc(-c2ccccc2)cn1`, the inhibition is 20%.

Take `CC(C)(C)c1ccc(-c2ccc(NC(=O)c3ccccc3)nc2)cc1`: the inhibition amounted to 49%.

Molecule `O=C(Nc1ccccn1)c1ccccc1` yielded an inhibition of 27%.

`CCCC(=O)Nc1ccc(-c2ccccc2)cn1` registered an inhibition of 22%.

In turn, `O=C(Nc1ccc(-c2cccc(Cl)c2)cn1)c1ccccc1` showed an inhibition of 38%.

In turn, `O=C(Nc1ccc(-c2ccccc2)cn1)c1ccc(Cl)cc1` yielded an inhibition of 0%.

In turn, `c1ccc(CNc2ccc(-c3ccccc3)cn2)cc1` returned an inhibition of 20%.

The molecule `Cc1ccc(-c2ccc(NC(=O)c3ccccc3)nc2)cc1` came in with an inhibition of 51%.

Regarding `O=C(Nc1ccc(-c2ccc(Cl)c(Cl)c2)cn1)c1ccccc1`, the inhibition came to 4%.

Regarding `CC(C)Oc1ccc(C(=O)Nc2ccc(-c3ccccc3)cn2)cc1`, the inhibition is 12%.

`CC(C)Oc1ccc(-c2ccc(NC(=O)c3ccccc3)nc2)cc1` gave an inhibition of 38%.

For the molecule `O=C(Nc1ccc(-c2ccccc2)cn1)c1ccc(Cl)c(Cl)c1`, the inhibition worked out at 13%.

Molecule `CN(C)c1ccc(C(=O)Nc2ccc(-c3ccccc3)cn2)cc1` showed an inhibition of 35%.

As to `COc1ccc(C(=O)Nc2ccc(-c3ccccc3)cn2)cc1`, the inhibition turned out to be 28%.

Regarding `Cc1ccc(C(=O)Nc2ccc(-c3ccccc3)cn2)cc1`, the inhibition amounted to 18%.

As for `COc1ccc(C(=O)Nc2ccc(-c3ccccc3)cn2)c(OC)c1`, the inhibition was 26%.

`O=C(Nc1ccc(-c2ccc(C(F)(F)F)cc2)cn1)c1ccccc1` showed an inhibition of 39%.

The molecule `O=C(Nc1cccc(-c2ccccc2)n1)c1ccccc1` displayed an inhibition of 30%.

Molecule `CN(C)c1ccc(-c2ccc(NC(=O)c3ccccc3)nc2)cc1` returned an inhibition of 14%.

Substrate in a further series: O=C(Nc1ccc2ccccc2n1)c1ccccc1
The settings on record: Aquatica lateralis; 1 uM.
In the case of B1, the Michaelis-Menten constant (Km) was 3.8 µM and the Vmax came to 56%.

Substrate in another series: O=C(Nc1ccc2ccccc2n1)c1ccccc1
The settings on record: Aquatica lateralis; 1 uM. This is another data set of the same source.
Take B1: the Michaelis-Menten constant (Km) stood at 53 µM and the Vmax came to 95%.

For a further series, the target named is T2, Luciferin 4-monooxygenase. The series is described as follows: Inhibition of firefly luciferase activity. Also on record: species or system Aquatica lateralis.
Conditions: not given
Put shortly: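 Firefly luciferase (32 pM) in glycine-Tris buffer with EDTA and MgSO4, pH 7.8; substrates 50 µM D-luciferin and 90 µM ATP in glycine-Tris/MgSO4/EDTA/0.1% BSA/azide buffer, pH 7.8. Inhibitor tested at 11 concentrations; 30 min dark incubation, room temperature; luminescence counted. Nonspecific activity defined with 100 µM reference inhibitor. IC50 ± SEM from three experiments in duplicate.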
The term IC50 denotes the concentration at which inhibition is half-maximal. In turn, `O=C(Nc1ccc(-c2ccccc2)cn1)c1ccccc1` yielded an IC50 of 0.069 µM.

With `Cc1ccc(NC(=O)c2ccccc2)nc1`, 6.4 µM corresponded to half-maximal inhibition (IC50).

`O=C(Nc1ccc2ccccc2n1)c1ccccc1` returned an IC50 of 1.7 µM.

Molecule `O=C(Nc1ccc(-c2ccc(Cl)cc2)cn1)c1ccccc1` returned an IC50 of 0.56 µM.

In turn, `COc1ccc(C(=O)Nc2ccc(C)cn2)c(OC)c1` gave an IC50 of 0.61 µM.

The molecule `COc1ccc(-c2ccc(NC(=O)c3ccccc3)nc2)cc1` showed an IC50 of 0.31 µM.

`O=C(Nc1ccc(-c2ccccc2)cn1)C1CCCCC1` had an IC50 of 2.4 µM.

In the case of `O=C(Nc1ccc(-c2ccccc2)cn1)c1cccc(Cl)c1`, the IC50 stood at 0.16 µM.

Take `Nc1ccc(C(=O)Nc2ccc(-c3ccccc3)cn2)cc1`: the 50% inhibitory concentration (IC50) was determined as 1.2 µM.

These data come from ChEMBL document CHEMBL1155932, “False positives in a reporter gene assay: identification and synthesis of substituted N-pyridin-2-ylbenzamides as competitive inhibitors of firefly luciferase” (J Med Chem, 2008).
